From ChEMBL document CHEMBL4396931, “Fluorescent analogs of peptoid-based HDAC inhibitors: Synthesis, biological activity and cellular uptake kinetics” (Bioorg Med Chem, 2019) come the findings set out here.

The structures appear in SMILES notation. Active and inactive are the calls of the source. No cut-off for these calls is given here. Bounds are passed on as bounds.

One data set has as its system OE19. The data set can be described thus: Antiproliferative activity against human OE19 cells assessed as reduction in cell viability incubated for 72 hrs by presto blue assay. The data set is classed as functional. The method, boiled down:
(§1)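 3500 cells per well seeded and grown 24 h, then exposed to compound for 72 h. Viability read with PrestoBlue reagent per manufacturer's protocol, and GI50 taken from this.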

A further data set has as its system OE33. Kind of data set: Antiproliferative activity against human OE33 cells assessed as reduction in cell viability incubated for 72 hrs by presto blue assay. The data set is classed as functional. In a few lines: as §1
The nature of data set [1]: Drug uptake in human OE19 cells assessed as increase in fluorescence intensity at 1.25 uM measured for every 10 sec for 30 mins by fluorescence based assay. The note with it: oe19, 0.5 h. The data set is classed as ADME, cell-based. In a few lines:
(§2)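 Cells exposed to 1.25 µM compound, fluorescence recorded at Ex 370 nm / Em 530 nm every 10 s for 30 min on an epifluorescence microscope (40× objective). Treatment started 1 min before recording. Representative images taken at 15 min.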

Another data set concerns the target Histone deacetylase 1 (Homo sapiens, UniProt Q13547). Kind of data set: Inhibition of recombinant human full length C-terminal Flag/His-tagged HDAC1 expressed in baculovirus infected Sf9 cells using ZMAL as substrate incubated for 90 mins by fluorometric method.
Data set [2] addresses T1, Histone deacetylase (Homo sapiens) (UniProt Q13547+O15379+Q9UBN7+Q92769+Q9UQL6+Q8WUI4+Q9BY41+Q96DB2+P56524+Q9UKV0+Q969S8). Kind of data set: Inhibition of HDAC in human OE19 cells assessed as increase in histone H3 acetylation at 0.6 uM incubated for 48 hrs by Western blot analysis. The class given is cell-based. In a few lines:
(§3)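 500,000 OE33 or 750,000 OE19 cells treated 48 h. Histones isolated, 5 µg nuclear extract run on 15% SDS-PAGE and blotted. Probed overnight at 4 °C with anti-acetyl-histone H3 (Lys9) and anti-histone H3, compared with untreated controls.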
(In general: In western blotting, separated proteins are transferred to a membrane and probed.)

Data set [3] can be described thus: Drug uptake in human OE33 cells assessed as cytoplasmic retention at 1.25 uM measured after 30 mins by RFP-tagged histone H2B staining based confocal microscopy. Conditions: oe33, 0.5 h. The class given is ADME, cell-based. The method, boiled down:
(§4)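 Cells transfected with cDNA for histone H2B–RFP (DNA:reagent 1:1), then incubated 30 min with 1.25 µM compound. Imaged by confocal microscopy with 63× objective and 405 nm excitation.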

A further data set concerns the target Histone deacetylase 2 (Homo sapiens, UniProt Q92769). The data set can be described thus: Inhibition of recombinant human full length C-terminal Flag-tagged HDAC2 expressed in baculovirus infected Sf9 cells using ZMAL as substrate incubated for 90 mins by fluorometric method. The data set is classed as cell-based.
Data set [4] addresses T2, Protein deacetylase HDAC6 (Homo sapiens, UniProt Q9UBN7).
T2 sequence (Q9UBN7 whole entry): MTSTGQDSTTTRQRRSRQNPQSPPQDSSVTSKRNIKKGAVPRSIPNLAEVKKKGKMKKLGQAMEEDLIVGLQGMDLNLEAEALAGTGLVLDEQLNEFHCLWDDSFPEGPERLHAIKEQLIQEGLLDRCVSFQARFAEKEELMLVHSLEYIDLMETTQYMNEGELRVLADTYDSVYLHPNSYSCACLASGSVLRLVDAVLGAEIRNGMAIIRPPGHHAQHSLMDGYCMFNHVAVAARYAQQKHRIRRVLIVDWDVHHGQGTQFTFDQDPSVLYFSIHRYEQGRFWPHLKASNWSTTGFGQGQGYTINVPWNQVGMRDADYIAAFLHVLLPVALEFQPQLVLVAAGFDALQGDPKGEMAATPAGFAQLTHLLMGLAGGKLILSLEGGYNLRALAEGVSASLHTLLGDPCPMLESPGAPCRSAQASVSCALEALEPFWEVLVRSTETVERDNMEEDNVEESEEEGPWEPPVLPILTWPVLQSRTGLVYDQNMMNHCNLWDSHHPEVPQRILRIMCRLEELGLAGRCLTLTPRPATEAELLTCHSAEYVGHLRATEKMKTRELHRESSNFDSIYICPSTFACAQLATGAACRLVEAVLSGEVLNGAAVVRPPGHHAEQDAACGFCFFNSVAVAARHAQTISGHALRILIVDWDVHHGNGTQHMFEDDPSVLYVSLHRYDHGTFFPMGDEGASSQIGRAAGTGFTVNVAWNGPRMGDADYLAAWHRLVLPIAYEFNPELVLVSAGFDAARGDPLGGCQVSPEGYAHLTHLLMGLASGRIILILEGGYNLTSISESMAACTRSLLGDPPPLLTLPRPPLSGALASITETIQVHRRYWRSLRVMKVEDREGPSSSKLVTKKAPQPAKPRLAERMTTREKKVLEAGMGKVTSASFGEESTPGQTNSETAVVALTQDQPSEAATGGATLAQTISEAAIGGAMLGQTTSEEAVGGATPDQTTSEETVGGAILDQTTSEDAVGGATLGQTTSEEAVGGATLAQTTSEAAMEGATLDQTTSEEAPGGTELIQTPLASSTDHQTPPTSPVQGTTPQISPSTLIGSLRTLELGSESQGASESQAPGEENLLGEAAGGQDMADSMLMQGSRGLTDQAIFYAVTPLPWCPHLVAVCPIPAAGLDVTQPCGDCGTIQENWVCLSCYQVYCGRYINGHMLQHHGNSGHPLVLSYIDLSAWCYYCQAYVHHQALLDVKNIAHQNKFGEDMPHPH
Kind of data set: Inhibition of recombinant human full length C-terminal GST-tagged HDAC6 expressed in baculovirus infected Sf9 cells using ZMAL as substrate incubated for 90 mins by fluorometric method.

Data set [5] in a line: Drug uptake in human OE33 cells assessed as cytoplasmic retention at 1.25 uM measured after 30 mins by RFP-tagged histone H2B staining based confocal microscopy. Conditions: oe33, 30 min.
A short description of data set [6]: Drug uptake in human OE33 cells assessed as increase in fluorescence intensity at 1.25 uM measured for every 10 sec for 30 mins by fluorescence based assay. The data set is classed as ADME, cell-based. The note with it: oe33, 0.5 h. The method, boiled down:
as §2

For data set [7], the target named is Histone deacetylase 3/Nuclear receptor corepressor 2 (HDAC3/NCoR2) (Homo sapiens, UniProt O15379). Kind of data set: Inhibition of recombinant human C-terminal GST/His-tagged HDAC3 (1 to 428 residues) co-expressed with human N-terminal GST-tagged NCOR2 (395 to 489 residues) in baculovirus infected Sf9 cells using ZMAL as substrate incubated for 90 mins by fluorometric method.

Data set [8] in a line: Drug uptake in human OE19 cells assessed as cytoplasmic retention at 1.25 uM measured after 30 mins by RFP-tagged histone H2B staining based confocal microscopy. The note with it: oe19, 30 min.
Data set [9] can be described thus: Drug uptake in human OE19 cells assessed as increase in fluorescence intensity at 1.25 uM measured after 15 mins by microscopic method. The class given is ADME, cell-based. The note with it: oe19, 0.25 h. In a few lines: as §2
The target of data set [10] is T1, Histone deacetylase (Homo sapiens). Kind of data set: Inhibition of HDAC in human OE33 cells assessed as increase in histone H3 acetylation at 0.6 uM incubated for 48 hrs by Western blot analysis. The class given is cell-based. The method, boiled down:
as §3

The nature of data set [11]: Drug uptake in human OE33 cells assessed as increase in fluorescence intensity at 1.25 uM measured after 15 mins by microscopic method. The class given is ADME, cell-based. Conditions: oe33, 0.25 h. The method, boiled down: as §2
A short description of data set [12]: Drug uptake in human OE19 cells assessed as cytoplasmic retention at 1.25 uM measured after 30 mins by RFP-tagged histone H2B staining based confocal microscopy. Conditions: oe19, 0.5 h. The data set is classed as ADME, cell-based. In a few lines:
as §4

Data set [13] addresses T1, Histone deacetylase (Homo sapiens). The data set can be described thus: Inhibition of HDAC in human OE19 cells assessed as increase in histone H3 acetylation at 2.25 uM incubated for 48 hrs by Western blot analysis. The class given is cell-based. In a few lines: as §3
Data set [14] shares this target. The data set can be described thus: Inhibition of HDAC in human OE33 cells assessed as increase in histone H3 acetylation at 2.25 uM incubated for 48 hrs by Western blot analysis. The data set is classed as cell-based. In a few lines:
as §3

For data set [15] the target is unchanged. The data set can be described thus: Inhibition of HDAC in human OE19 cells assessed as increase in histone H3 acetylation at 6.5 uM incubated for 48 hrs by Western blot analysis. The data set is classed as cell-based. The method, boiled down:
as §3

For data set [16] the target is unchanged. Kind of data set: Inhibition of HDAC in human OE33 cells assessed as increase in histone H3 acetylation at 6.5 uM incubated for 48 hrs by Western blot analysis. The class given is cell-based. The method, boiled down: as §3

Sequence of Histone deacetylase 2 (Q92769 whole entry): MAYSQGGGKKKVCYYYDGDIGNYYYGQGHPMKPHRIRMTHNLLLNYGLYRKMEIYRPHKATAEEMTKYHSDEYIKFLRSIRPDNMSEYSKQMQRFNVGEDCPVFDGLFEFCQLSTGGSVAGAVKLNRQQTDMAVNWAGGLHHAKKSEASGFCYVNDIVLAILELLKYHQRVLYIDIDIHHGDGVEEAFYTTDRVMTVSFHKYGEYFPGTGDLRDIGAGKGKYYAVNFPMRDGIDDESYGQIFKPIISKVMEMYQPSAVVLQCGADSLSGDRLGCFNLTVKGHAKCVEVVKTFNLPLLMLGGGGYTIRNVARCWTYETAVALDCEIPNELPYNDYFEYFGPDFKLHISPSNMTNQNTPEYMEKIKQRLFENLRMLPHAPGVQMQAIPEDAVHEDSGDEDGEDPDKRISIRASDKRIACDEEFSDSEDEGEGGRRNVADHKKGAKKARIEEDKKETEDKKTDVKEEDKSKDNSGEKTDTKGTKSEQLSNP
Sequence of Histone deacetylase 3/Nuclear receptor corepressor 2 (HDAC3/NCoR2) (O15379 whole entry, the tested form may be a part): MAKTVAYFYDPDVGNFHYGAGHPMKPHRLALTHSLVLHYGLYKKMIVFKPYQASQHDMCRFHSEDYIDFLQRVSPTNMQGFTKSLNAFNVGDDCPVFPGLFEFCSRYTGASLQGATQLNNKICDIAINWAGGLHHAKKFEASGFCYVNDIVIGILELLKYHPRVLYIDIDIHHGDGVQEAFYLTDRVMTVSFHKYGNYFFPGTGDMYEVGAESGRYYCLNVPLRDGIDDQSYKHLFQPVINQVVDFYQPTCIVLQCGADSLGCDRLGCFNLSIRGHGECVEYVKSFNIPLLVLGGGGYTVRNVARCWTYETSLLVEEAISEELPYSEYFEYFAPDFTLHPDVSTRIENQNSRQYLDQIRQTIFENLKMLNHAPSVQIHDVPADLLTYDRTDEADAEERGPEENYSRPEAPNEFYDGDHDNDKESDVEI
Sequence of Histone deacetylase 3/Nuclear receptor corepressor 2 (HDAC3/NCoR2) (Q9Y618 whole entry, further chain, the tested form may be a part): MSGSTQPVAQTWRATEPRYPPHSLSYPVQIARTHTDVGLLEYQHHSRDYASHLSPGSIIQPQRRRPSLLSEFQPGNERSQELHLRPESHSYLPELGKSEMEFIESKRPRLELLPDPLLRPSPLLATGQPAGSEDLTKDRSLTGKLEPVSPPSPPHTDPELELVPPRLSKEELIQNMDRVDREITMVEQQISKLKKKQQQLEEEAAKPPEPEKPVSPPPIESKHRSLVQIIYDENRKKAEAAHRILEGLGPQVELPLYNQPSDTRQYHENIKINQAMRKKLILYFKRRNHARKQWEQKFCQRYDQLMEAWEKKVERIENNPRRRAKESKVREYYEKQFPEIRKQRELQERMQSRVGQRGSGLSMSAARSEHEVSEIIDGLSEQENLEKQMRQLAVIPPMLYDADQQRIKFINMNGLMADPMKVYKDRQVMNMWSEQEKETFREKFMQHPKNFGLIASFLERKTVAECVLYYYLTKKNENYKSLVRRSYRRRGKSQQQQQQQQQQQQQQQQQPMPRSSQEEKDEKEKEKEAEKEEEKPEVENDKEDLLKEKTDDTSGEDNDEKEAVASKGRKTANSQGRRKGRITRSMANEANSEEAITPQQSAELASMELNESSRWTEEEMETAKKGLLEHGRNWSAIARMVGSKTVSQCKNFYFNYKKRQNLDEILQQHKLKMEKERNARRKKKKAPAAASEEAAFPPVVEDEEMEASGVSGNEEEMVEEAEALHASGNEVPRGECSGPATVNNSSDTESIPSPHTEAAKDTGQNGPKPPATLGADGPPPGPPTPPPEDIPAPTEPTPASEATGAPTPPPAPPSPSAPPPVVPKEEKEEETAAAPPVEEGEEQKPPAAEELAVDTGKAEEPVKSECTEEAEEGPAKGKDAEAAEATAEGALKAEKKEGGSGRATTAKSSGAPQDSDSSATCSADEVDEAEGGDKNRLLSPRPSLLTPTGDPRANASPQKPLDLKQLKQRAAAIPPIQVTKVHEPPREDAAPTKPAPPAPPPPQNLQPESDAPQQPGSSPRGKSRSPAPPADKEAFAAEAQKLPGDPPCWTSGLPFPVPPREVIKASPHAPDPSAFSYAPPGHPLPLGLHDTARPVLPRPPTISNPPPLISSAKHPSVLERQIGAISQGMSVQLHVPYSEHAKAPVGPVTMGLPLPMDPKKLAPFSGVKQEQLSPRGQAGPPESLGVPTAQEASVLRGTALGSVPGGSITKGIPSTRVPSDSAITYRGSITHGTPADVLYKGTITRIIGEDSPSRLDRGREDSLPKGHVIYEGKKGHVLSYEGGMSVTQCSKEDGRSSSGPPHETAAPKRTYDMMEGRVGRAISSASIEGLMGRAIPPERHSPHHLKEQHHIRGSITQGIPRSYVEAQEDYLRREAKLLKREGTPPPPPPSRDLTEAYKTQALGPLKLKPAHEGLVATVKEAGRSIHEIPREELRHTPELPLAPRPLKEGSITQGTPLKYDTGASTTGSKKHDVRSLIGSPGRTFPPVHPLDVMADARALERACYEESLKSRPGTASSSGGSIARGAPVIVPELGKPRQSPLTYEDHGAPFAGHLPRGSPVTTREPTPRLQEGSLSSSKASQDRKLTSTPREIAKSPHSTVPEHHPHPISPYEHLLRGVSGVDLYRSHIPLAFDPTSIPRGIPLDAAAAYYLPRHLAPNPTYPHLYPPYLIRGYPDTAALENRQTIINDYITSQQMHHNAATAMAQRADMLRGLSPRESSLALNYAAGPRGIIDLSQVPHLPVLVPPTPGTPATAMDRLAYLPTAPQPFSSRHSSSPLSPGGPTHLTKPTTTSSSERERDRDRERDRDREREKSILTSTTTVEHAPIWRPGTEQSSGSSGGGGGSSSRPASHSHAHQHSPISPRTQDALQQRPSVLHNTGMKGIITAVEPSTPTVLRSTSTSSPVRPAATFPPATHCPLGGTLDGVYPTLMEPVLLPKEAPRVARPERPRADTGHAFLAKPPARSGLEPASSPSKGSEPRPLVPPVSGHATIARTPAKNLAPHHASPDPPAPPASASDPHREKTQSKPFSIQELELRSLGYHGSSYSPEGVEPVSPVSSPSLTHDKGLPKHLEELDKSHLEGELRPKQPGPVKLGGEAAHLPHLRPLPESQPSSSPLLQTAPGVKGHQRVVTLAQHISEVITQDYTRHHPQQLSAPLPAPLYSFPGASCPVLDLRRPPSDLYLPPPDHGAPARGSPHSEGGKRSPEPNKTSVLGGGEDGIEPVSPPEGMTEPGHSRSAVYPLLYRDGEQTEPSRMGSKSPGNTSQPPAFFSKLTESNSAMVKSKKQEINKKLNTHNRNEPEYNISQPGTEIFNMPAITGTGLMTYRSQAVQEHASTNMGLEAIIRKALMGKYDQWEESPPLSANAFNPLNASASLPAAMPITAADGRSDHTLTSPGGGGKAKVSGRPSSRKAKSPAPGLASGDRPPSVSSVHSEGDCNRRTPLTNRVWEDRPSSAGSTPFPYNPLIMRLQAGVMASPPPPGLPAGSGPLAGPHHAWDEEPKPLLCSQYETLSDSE
Sequence of Histone deacetylase 1 (Q13547 whole entry): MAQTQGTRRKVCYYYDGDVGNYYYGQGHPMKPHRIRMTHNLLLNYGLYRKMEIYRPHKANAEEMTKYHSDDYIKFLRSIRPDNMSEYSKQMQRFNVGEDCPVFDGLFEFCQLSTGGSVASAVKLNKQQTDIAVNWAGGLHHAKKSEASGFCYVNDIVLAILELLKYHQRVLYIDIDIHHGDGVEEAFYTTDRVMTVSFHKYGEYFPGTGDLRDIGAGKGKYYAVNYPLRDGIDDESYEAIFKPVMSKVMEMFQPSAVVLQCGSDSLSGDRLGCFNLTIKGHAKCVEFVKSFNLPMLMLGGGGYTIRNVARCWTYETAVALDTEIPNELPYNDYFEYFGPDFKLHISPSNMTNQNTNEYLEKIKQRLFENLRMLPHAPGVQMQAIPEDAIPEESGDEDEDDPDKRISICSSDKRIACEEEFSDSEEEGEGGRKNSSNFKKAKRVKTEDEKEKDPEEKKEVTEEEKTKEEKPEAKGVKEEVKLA

What is called GI50 is the concentration that inhibits growth by half. For `O=C(CCCCCCC(=O)Nc1ccccc1)NO` [VORINOSTAT], the values for the GI50 with OE19 and in the data set with OE33 were 1.42 µM and 1.12 µM, respectively.
What is called IC50 is the concentration that inhibits the measured activity by half. Regarding `CN(C)c1cccc2c(S(=O)(=O)N(CC(=O)NCc3ccccc3)Cc3ccc(C(=O)Nc4ccccc4N)cc3)cccc12`, the Drug uptake result in [1], in data set [3], in [5], in data set [6], in data set [8] and in data set [9] was “Active” in each case. Further, the Drug uptake result in data set [11] and in data set [12] was “Active” throughout. The 50% inhibitory concentration (IC50) was 0.676 µM on Histone deacetylase 1, 0.668 µM at Histone deacetylase 2, more than 10 µM in [4] and 1.13 µM in data set [7]. The inhibition result in [2] and in data set [10] was “Active” throughout. In addition, the GI50 in the data set on OE19 (Homo sapiens, OE19, 72 h) amounted to 9.1 µM; in the data set on OE33 (Homo sapiens, OE33, 72 h), 4.59 µM.
As for `CN(C)c1cccc2c(S(=O)(=O)N(CCCCCC(=O)NO)CC(=O)NCc3ccccc3)cccc12`, the Drug uptake entry in data set [1], in data set [3], in data set [5], in [6], in [8] and in data set [9] was “Active” each time. Besides, the Drug uptake entry in data set [11] and in data set [12] was “Active” in each case. For the same compound, the IC50 at Histone deacetylase 1 turned out to be 0.034 µM; on Histone deacetylase 2 it was 0.081 µM; in data set [4], 0.046 µM; in data set [7] it was 0.087 µM. For the same compound, the 50% growth inhibitory concentration (GI50) with OE19 (Homo sapiens, OE19, 72 h) was determined as 0.925 µM; in the data set on OE33 (Homo sapiens, OE33, 72 h), 0.776 µM. Besides, the inhibition entry in [13] and in [14] was “Active” throughout.
On to `CN(C)c1cccc2c(S(=O)(=O)N(CC(=O)NCc3ccccc3)Cc3ccc(C(=O)NO)cc3)cccc12`, for which the inhibition entry in data set [15] and in [16] was “Active” in each case. Moreover, the Drug uptake entry in data set [1], in data set [3], in data set [5], in data set [6], in data set [8] and in [9] was “Active” each time. Also, the Drug uptake result in data set [11] and in data set [12] was “Active” in each case. For the same compound, the IC50 worked out at 0.915 µM at Histone deacetylase 1, 3.5 µM on Histone deacetylase 2, 0.132 µM in data set [4] and 1.02 µM in data set [7]. In addition, the GI50 turned out to be 12.9 µM in the data set with OE19 (Homo sapiens, OE19, 72 h) and 6.23 µM in the data set on OE33 (Homo sapiens, OE33, 72 h).
